Measured values published in ChEMBL document CHEMBL1157378, “Role for cell density in antifungal drug resistance in Candida albicans biofilms” (2007).
Converted amounts (≈) assume the structure as drawn. The source made the active and inactive calls. No cut-off for these calls is given here.

Assays:
Candida albicans [1] = test: Antimicrobial activity against fluconazole-resistant Candida albicans FH5 at planktonic cell density of 10^8 cells/ml after 48 hrs by XTT assay; assay type: functional; conditions: FH5, 48 h
Procedure, shortened: (§1)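 YNB-grown yeast (50 mM glucose, room temperature, shaken, to ~2 x 10^8 cells/ml) washed into MOPS-buffered RPMI 1640 with L-glutamine and set to the stated density. Exposed to twofold serial drug dilutions (1,024 to 0.0313 µg/ml) at 37°C, 48 h (caspofungin 24 h), with drug-free controls. Read-out: XTT (0.5 g/liter) plus 1 µM menadione, formazan at 490 nm.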

Candida albicans [2] = test: Antimicrobial activity against Candida albicans GDH2346 at planktonic cell density of 10^8 cells/ml after 48 hrs by XTT assay; assay type: functional; conditions: GDH2346, 48 h; procedure, shortened: as §1
Candida albicans [3] = test: Antimicrobial activity against Cdr1, Cdr2 and Mdr1 deficient Candida albicans DSY1050 at planktonic cell density of 10^8 cells/ml after 48 hrs by XTT assay; assay type: functional; conditions: DSY1050, 48 h; procedure, shortened: as §1
Candida albicans [4] = test: Antimicrobial activity against Candida albicans FH1 intact biofilms after 48 hrs by XTT assay; assay type: functional; conditions: FH1, 48 h
Procedure, shortened: (§2)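 Biofilm seeded at 1 x 10^6 cells/ml in RPMI in polystyrene microtiter wells and grown 48 h at 37°C in a moist chamber. Washed once and drug added to the same well (twofold dilutions, 1,024 to 0.0313 µg/ml) for 48 h at 37°C (caspofungin 24 h). Read-out: XTT/menadione reduction at 490 nm.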

Candida albicans [5] = test: Antimicrobial activity against Chk1 deficient Candida albicans CHK21 at planktonic cell density of 10^3 cells/ml after 48 hrs by XTT assay; assay type: functional; conditions: CHK21, 48 h; procedure, shortened: as §1
Candida albicans [6] = test: Antimicrobial activity against Cdr1, Cdr2 and Mdr1 deficient Candida albicans DSY1050 at planktonic cell density of 10^3 cells/ml after 48 hrs by XTT assay; assay type: functional; conditions: DSY1050, 48 h; procedure, shortened: as §1
Candida albicans [7] = test: Antimicrobial activity against Candida albicans FH1 dissociated biofilms at cell density of 10^8 cells/ml after 48 hrs by XTT assay; assay type: functional; conditions: FH1, 48 h
Procedure, shortened: (§3)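 Polystyrene-well biofilms (48 h, 37°C) washed, then broken up in 100 µl RPMI by scraping and aspiration. Cells used undiluted (about 2 x 10^8 cells/ml equivalent) or adjusted by A600 against a hemacytometer-calibrated yeast standard curve. Drug exposure at 37°C for 48 h (caspofungin 24 h), then XTT/menadione read at 490 nm.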

Candida albicans [8] = test: Antimicrobial activity against Candida albicans GDH2346 at planktonic cell density of 10^3 cells/ml after 48 hrs by XTT assay; assay type: functional; conditions: GDH2346, 48 h; procedure, shortened: as §1
Candida albicans [9] = test: Antimicrobial activity against Candida albicans FH1 at planktonic cell density of 10^8 cells/ml after 48 hrs by XTT assay; assay type: functional; conditions: FH1, 48 h; procedure, shortened: as §1
Candida albicans [10] = test: Inhibition of metabolic activity in Candida albicans SC5314 at 32 ug/ml; assay type: functional; design: scale not given: the % may be the effect or the level left
Procedure, shortened: (§4)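 SC5314 fluconazole susceptibility tested with or without FK506. Cell suspension, drug and FK506 volumes set to the final concentrations in 200 µl. Incubation at 37°C for 48 h, then metabolic activity by XTT/menadione at 490 nm.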

Candida albicans [11] = test: Antimicrobial activity against Candida albicans planktonic forms; assay type: functional
Procedure, shortened: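 Yeast grown in YNB/50 mM glucose at room temperature to about 2 x 10^8 cells/ml, washed, and resuspended in MOPS-buffered RPMI 1640. Tested at 2 x 10^3 cells/ml (standard) or at densities from 1 x 10^3 to 1 x 10^8 cells/ml. Incubated with twofold drug dilutions at 37°C for 48 h (caspofungin 24 h). XTT-menadione read-out at 490 nm.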

Candida albicans [12] = test: Antimicrobial activity against Candida albicans GDH2346 dissociated biofilms at cell density of 10^8 cells/ml after 48 hrs by XTT assay; assay type: functional; conditions: GDH2346, 48 h; procedure, shortened: as §3
Candida albicans [13] = test: Antimicrobial activity against Candida albicans SC5314 dissociated biofilms grown on polyvinylchloride catheter surface at cell density of 10^8 cells/ml at 0.25 to 8 ug/ml by XTT assay; assay type: functional, organism-based
Procedure, shortened: (§5)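 1-cm discs of denture acrylic, PVC catheter or silicone elastomer-coated latex catheter, ethylene-oxide sterilised. Seeded with 1 ml of 1 x 10^6 cells/ml, adhesion 90 min at 37°C, washed, grown 48 h at 37°C in RPMI. Biofilm scraped off, set to 1 x 10^3 or 1 x 10^8 cells/ml, exposed to fluconazole, read by XTT at 490 nm.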

Candida albicans [14] = test: Antimicrobial activity against fluconazole-resistant Candida albicans FH5 at planktonic cell density of 10^3 cells/ml after 48 hrs by XTT assay; assay type: functional; conditions: FH5, 48 h; procedure, shortened: as §1
Candida albicans [15] = test: Antimicrobial activity against fluconazole-resistant Candida albicans FH5 intact biofilms after 48 hrs by XTT assay; assay type: functional; conditions: FH5, 48 h; procedure, shortened: as §2
Candida albicans [16] = test: Antimicrobial activity against Cdr1, Cdr2 and Mdr1 deficient Candida albicans DSY1050 dissociated biofilms at cell density of 10^8 cells/ml after 48 hrs by XTT assay; assay type: functional; conditions: DSY1050, 48 h; procedure, shortened: as §3
Candida albicans [17] = test: Antimicrobial activity against Candida albicans GDH2346 intact biofilms after 48 hrs by XTT assay; assay type: functional; conditions: GDH2346, 48 h; procedure, shortened: as §2
Candida albicans [18] = test: Antimicrobial activity against Candida albicans SC5314 at 512 ug/ml at planktonic cell density of 5 x 10^7 cells/ml after 48 hrs by XTT assay; assay type: functional; conditions: SC5314, 48 h
Candida albicans [19] = test: Antimicrobial activity against Candida albicans SC5314 intact biofilms after 48 hrs by XTT assay; assay type: functional; conditions: SC5314, 48 h; procedure, shortened: as §2
Candida albicans [20] = test: Antimicrobial activity against Candida albicans GDH2346 dissociated biofilms at cell density of 10^3 cells/ml after 48 hrs by XTT assay; assay type: functional; conditions: GDH2346, 48 h; procedure, shortened: as §3
Candida albicans [21] = test: Antimicrobial activity against Candida albicans SC5314 dissociated biofilms grown on polymethylmethacrylate surface at cell density of 10^8 cells/ml at 0.25 to 8 ug/ml by XTT assay; assay type: functional, organism-based; procedure, shortened: as §5
Candida albicans [22] = test: Antimicrobial activity against Candida albicans SC5314 dissociated biofilms at cell density of 10^8 cells/ml after 48 hrs by XTT assay; assay type: functional; conditions: SC5314, 48 h; procedure, shortened: as §3
Candida albicans [23] = test: Antimicrobial activity against Candida albicans SC5314 dissociated biofilms grown on polymethylmethacrylate surface at cell density of 10^3 cells/ml at 0.25 to 8 ug/ml by XTT assay; assay type: functional, organism-based; procedure, shortened: as §5
Candida albicans [24] = test: Antimicrobial activity against fluconazole-resistant Candida albicans FH5 dissociated biofilms at cell density of 10^8 cells/ml after 48 hrs by XTT assay; assay type: functional; conditions: FH5, 48 h; procedure, shortened: as §3
Candida albicans [25] = test: Antimicrobial activity against Candida albicans SC5314 dissociated biofilms grown on silicone-elastomer coated latex surface at cell density of 10^3 cells/ml at 0.25 to 8 ug/ml by XTT assay; assay type: functional, organism-based; procedure, shortened: as §5
Candida albicans [26] = test: Antimicrobial activity against Cdr1, Cdr2 and Mdr1 deficient Candida albicans DSY1050 dissociated biofilms at cell density of 10^3 cells/ml after 48 hrs by XTT assay; assay type: functional; conditions: DSY1050, 48 h; procedure, shortened: as §3
Candida albicans [27] = test: Antimicrobial activity against fluconazole-resistant Candida albicans FH5 dissociated biofilms at cell density of 10^3 cells/ml after 48 hrs by XTT assay; assay type: functional; conditions: FH5, 48 h; procedure, shortened: as §3
Candida albicans [28] = test: Antimicrobial activity against Candida albicans SC5314 dissociated biofilms at cell density of 10^3 cells/ml after 48 hrs by XTT assay; assay type: functional; conditions: SC5314, 48 h; procedure, shortened: as §3
Candida albicans [29] = test: Inhibition of metabolic activity in Candida albicans SC5314 at 32 ug/ml in presence of 2 ug/ml calcineurin pathway inhibitor FK506; assay type: functional; design: scale not given: the % may be the effect or the level left; procedure, shortened: as §4

## OC(Cn1cncn1)(Cn1cncn1)c1ccc(F)cc1F [FLUCONAZOLE]
Candida albicans [1]
  MIC80: > 512 µg/mL
Candida albicans [2]
  MIC80: > 512 µg/mL
Candida albicans [3]
  MIC80: > 64 µg/mL
Candida albicans [4]
  MIC80: > 512 µg/mL
Candida albicans [5]
  MIC80: 0.125 µg/mL (≈ 0.408 µM)
Candida albicans [6]
  MIC80: 0.25 µg/mL (≈ 0.816 µM)
Candida albicans [7]
  MIC80: > 512 µg/mL
Candida albicans [8]
  MIC80: 2 µg/mL (≈ 6.53 µM)
Candida albicans [9]
  MIC80: > 512 µg/mL
Candida albicans [10]
  Activity: 15%
Candida albicans [11]
  MIC: 2 µg/mL (≈ 6.53 µM)
Candida albicans [12]
  MIC80: > 64 µg/mL
Candida albicans [13]
  Activity: inactive
Candida albicans [14]
  MIC80: 64 µg/mL (≈ 209 µM)
Candida albicans [15]
  MIC80: > 512 µg/mL
Candida albicans [16]
  MIC80: > 64 µg/mL
Candida albicans [17]
  MIC80: > 512 µg/mL
Candida albicans [18]
  inhibition at 512 µg/mL: 40%
Candida albicans [19]
  MIC80: > 512 µg/mL
Candida albicans [20]
  MIC80: 0.25 µg/mL (≈ 0.816 µM)
Candida albicans [21]
  Activity: inactive
Candida albicans [22]
  MIC80: > 256 µg/mL
Candida albicans [23]
  Activity: Active
Candida albicans [24]
  MIC80: > 512 µg/mL
Candida albicans [25]
  Activity: Active
Candida albicans [26]
  MIC80: 0.125 µg/mL (≈ 0.408 µM)
Candida albicans [27]
  MIC80: 64 µg/mL (≈ 209 µM)
Candida albicans [28]
  MIC80: 0.25 µg/mL (≈ 0.816 µM)
Candida albicans [29]
  Activity: 17%
